High-throughput results from PubChem BioAssay.
T cell modulator = T cell immune modulation candidate; hit rate 0.068% among 330,000; response (vesicle binding), % at 7 µM; 2C CD8+ T cell-vesicle binding, flow cytometry; hits give low values;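 active = response, share of CD8 T cells binding vesicles, and their 90th percentile fluorescence all below set limits, cut at about 80% in these data, passing the limit was not always enough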;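 note: values below 100% mean blocked vesicle binding to the CD8+ T cells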
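Read-out – percent CD8+ FL2 mean versus row control · System – murine 2C transgenic CD8+ T lymphocytes · Times – 1.5 h cell–vesicle binding at 37 °C, then 20 min icy labelling · Control set – naked vesicles low, QL9 vesicles with vehicle high · Detection – cytometric PE anti-B7-1 and Alexa647 anti-CD8 signals after 1% paraformaldehyde fixation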
KLK7 zymogen act = proKLK7 (human) activation, primary screen. purified proKLK7, EDANS-DABCYL substrate fluorescence; 100% is mature enzyme control, 0% vehicle. P49862. AID 652039. hit rate 0.9% among 370,000. activation, % at 7 µM;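 active = activation above the mean of all tested compounds plus 3 SD, computed per campaign excluding outliers beyond control limits, cut at about 13% in these data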
Target sequence (P49862 whole entry, looked up): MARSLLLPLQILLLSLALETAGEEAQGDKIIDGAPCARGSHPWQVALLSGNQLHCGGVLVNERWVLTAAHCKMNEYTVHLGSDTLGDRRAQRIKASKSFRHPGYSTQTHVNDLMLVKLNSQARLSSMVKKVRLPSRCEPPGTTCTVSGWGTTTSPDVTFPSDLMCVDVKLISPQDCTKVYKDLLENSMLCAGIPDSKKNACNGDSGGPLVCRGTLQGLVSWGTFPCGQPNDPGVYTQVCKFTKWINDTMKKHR
beta cell repl = inducers of beta-cell replication in MIN6 cells; proliferation, % at 10 µM; hit rate 0.29% among 330,000; AID 2380; MIN6 cells proliferation, ATPlite luminescence, 48 h; cells starved in 0.2% serum; 100% = growth in 10% serum;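 active = compounds whose signal lies at least 3.5 SD above the mean of all wells on their plate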;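 note: 0% = DMSO-treated cells in low-serum medium and 100% = 10% serum control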
Yeast superoxide = caloric restriction mimetics inhibiting age-related superoxide in yeast | hit rate 0.18% among 330,000 | superoxide response (% of plate mean), % at 10 µM | AID 2690 | S. cerevisiae aged cells, superoxide DHE fluorescence; hits give low values;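 active = superoxide response under a set limit, about three screen SD below normal, cut at about 65% in these data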;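 note: yeast aged for seven days with compound at 30 °C before DHE staining; 100% = average MFI of all compound-treated wells on the plate with controls excluded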
Rce1 inh = yeast Ras-converting enzyme inhibition | yeast membranes, quenched prenylated peptide cleavage fluorescence | calls only | hit rate 0.27% among 290,000;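 active = fall in fluorescence gain of 50% or more versus controls, with final raw signal at or below 3038400; inconclusive = same 50% fall but final raw signal above 3038400; inactive = fall in fluorescence gain under 50%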;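 note: plate controls were neutral control wells for no effect and wells lacking membranes for full effect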
Target sequence (Q03530 whole entry, looked up): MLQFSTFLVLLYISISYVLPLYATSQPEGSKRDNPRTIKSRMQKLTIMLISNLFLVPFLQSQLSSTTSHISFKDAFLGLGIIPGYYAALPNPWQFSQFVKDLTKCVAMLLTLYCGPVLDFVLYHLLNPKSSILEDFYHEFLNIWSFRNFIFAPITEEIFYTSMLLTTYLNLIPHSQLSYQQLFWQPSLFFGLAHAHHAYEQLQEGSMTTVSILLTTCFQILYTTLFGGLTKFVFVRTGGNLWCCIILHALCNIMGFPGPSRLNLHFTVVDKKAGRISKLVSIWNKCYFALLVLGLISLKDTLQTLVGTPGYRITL
V-ATPase pH = regulators of yeast V-ATPase proton transport; response, % at 10 µM; S. cerevisiae, pHLuorin cytosolic pH fluorescence; hit rate 0.37% among 350,000; in the data active = response mostly above about 7.3%, no sharp cut-off; inactive = mostly below about 5.4%; note: actives read high
KLK7 act conf = confirmation of human kallikrein-7 zymogen activators | shares compounds with KLK7 zymogen act | purified proKLK7, EDANS-DABCYL substrate fluorescence; scaled: vehicle 0, mature enzyme 100 | activation, % at 7 µM | hit rate 68% among 3,200 | AID 686949;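 active = activation, as change over the incubation, above the mean of all tested compounds plus 3 SD, cut at about 13% in these data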
EDANS-DABCYL int = optically interferes with EDANS-DABCYL signal, flagging KLK7 hits. activation, % at 7 µM. shares compounds with KLK7 zymogen act. EDANS-DABCYL substrate fluorescence interference, no enzyme, 4 h; solvent 0%, active enzyme control 100%. hit rate 80% among 3,200;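 active = activation above the all-compound mean plus 3 SD, ignoring values outside control-based bounds, cut at about 4.8% in these data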;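 note: value is the 4 h activation minus the activation read at time zero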
EDANS interf = counter-screen for kallikrein-7 activators: EDANS-DABCYL interference, dose response. shares compounds with KLK7 zymogen act. EDANS-DABCYL peptide fluorescence interference, no enzyme. EC50, µM. hit rate 20% among 250;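 active = compounds that raise the fluorescence signal in this interference counterscreen, with EC50 at or below 10 µM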;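 note: intact quenched peptide substrate alone read at 355 nm excitation and 520 nm emission; signal is fluorescence gain from T0 to T4 after four hours at room temperature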
* hit, by the source's call; i = inactive; ? = inconclusive; . = no result given; + = active, no number. Rows were chosen to be rich in hits. Some 1.9% of all compounds tested hit in one or more screens of this group.

SMILES | T cell modulator | KLK7 zymogen act | beta cell repl | Yeast superoxide | Rce1 inh | V-ATPase pH | KLK7 act conf | EDANS-DABCYL int | others
N#Cc1cc2cc3c(cc2nc1N1CCOCC1)OCO3 | 336.5 | 18.0* | -0.4 | 98.3 | i | -1.0 | 114.3* | 122.9*
Cc1cc(C)c2c(N)c(C(=O)Nc3nccs3)sc2n1 | 549.1 | 119.7* | -6.0 | 82.7 | i | -1.3 | -2.8 | -10.9
CNc1cc(C)c(C#N)c2nc3ccccc3n12 | 522.0 | 33.3* | 0.0 | 108.9 | i | -0.1 | 93.3* | 77.2*
O=C(CCCSc1ccccc1)Nc1ccc(Cl)c(S(=O)(=O)N2CCOCC2)c1 | 71.6 | 0.6 | -6.5 | 124.2 | . | 1.8 | . | .
CC(=O)Nc1ccc(NC(=O)c2cc(=O)c3ccc(C)cc3o2)cc1 | 206.3 | 15.3* | 0.0 | 101.5 | i | 1.9 | 0.2 | 0.5
CCOC(=O)N1CCC2(CC1)CC(=O)c1c(ccc3oc(C(=O)O)c(C)c13)O2 | 525.8 | 18.2* | -1.9 | 110.3 | i | 3.0 | 46.2* | 33.6* | EDANS interf=>69.5
COCC#Cc1cnc2c(c1)C(=O)N([C@@H](C)CO)C[C@H](C)[C@H](CN(C)C(=O)c1ccc3c(c1)OCO3)O2 | . | -0.4 | . | . | . | . | . | .
CCCc1cc(=O)oc2c3c(cc(OCC(=O)NCCN4CCOCC4)c12)OC(C)(C)CC3 | 209.4 | 31.9* | -4.6 | 93.8 | . | -2.5 | -10.7 | -20.4
CCOC(=O)c1oc2ccc(OC)cc2c1NC(=O)CN1CCN(C)CC1 | 216.8 | 15.9* | -2.4 | 95.7 | i | -0.8 | -16.1 | -12.3
CCOC(=O)C1=CN(Cc2cccc(F)c2)S(=O)(=O)N(C)C1c1ccc(F)c(Cl)c1 (stereo unspecified) | . | -0.1 | . | 95.7 | . | -2.2 | . | .
CN(C)Cc1c(C(C)(C)O)[nH]c2cc(C(F)(F)F)ccc12 | . | 0.4 | . | . | . | . | . | .
CCOC(=O)N1CCN(C(=O)c2cc3c(s2)-c2ccccc2OC3)CC1 | 510.1 | 31.9* | 0.6 | 98.4 | i | 0.8 | -11.8 | 2.3
COc1cc2cc(Oc3ccc4ccc(=O)oc4c3)c(=O)oc2cc1O[C@@H]1O[C@H](CO)[C@@H](O)[C@H](O)[C@H]1O | 318.9 | 25.4* | -1.0 | 102.2 | . | 8.3 | 36.0* | 48.8*
Cc1cccc(C(=O)N(c2ccccn2)C(C)c2ccco2)c1 (stereo unspecified) | 374.5 | -0.5 | -0.7 | 110.6 | i | -3.5 | . | .
Cc1ccc(NC2=CC(=O)CC(c3ccco3)C2)c(N)c1 (stereo unspecified) | 334.3 | -0.1 | -0.5 | 94.9 | . | 2.3 | . | .
CCCN1C(=O)CC(=O)N=C1SCC(=O)Nc1ccccc1F | 167.3 | -0.8 | -3.0 | 88.5 | . | -1.4 | . | .
O=C(O)c1ccc(N/N=C/c2ccncc2)cc1 | 537.5 | -1.1 | 0.7 | 87.8 | i | -4.3 | . | .
CC1S/C(=N/N=C/c2ccco2)N(Cc2ccc(F)cc2)C1=O (stereo unspecified) | 385.9 | 0.2 | -0.9 | 91.0 | i | -1.1 | . | .
CC[C@]12c3[nH]c4cc(CCC(=O)N(C)C)ccc4c3CCN1C(=O)[C@@H](CC(=O)NCc1ccc(OC)c(OC)c1)C[C@@H]2C(=O)N1CCN(C(=O)c2ccco2)CC1 | . | -0.1 | . | 111.6 | . | -3.0 | . | .
CNC(=O)[C@@]1(Cc2ccccc2)C=C[C@@H](C)N1C(=O)OC | 483.5 | -0.3 | 1.0 | 103.2 | i | 2.9 | . | .
Cc1cc(NCCOCCO)n2c(nc3ccccc32)c1C#N | 177.9 | 48.2* | 3.3 | 92.7 | i | 1.0 | 85.4* | 92.4*
CC[C@]12c3[nH]c4cc(-c5ccco5)ccc4c3CCN1C(=O)[C@@H](CC(=O)NCCCOC)C[C@@H]2C(=O)N1CCN(C(=O)c2ccco2)CC1 | . | 136.7* | . | 99.6 | . | 0.2 | 102.7* | 124.2*
CC/C(=N\NC(=O)c1nnn(-c2nonc2N)c1CN(C)c1ccccc1)c1ccccc1 | 32.4 | 0.6 | -1.6 | 115.9 | i | 1.7 | . | .
